# According to ChEMBL document CHEMBL4007505 (J Med Chem, 2017):
# Calls of active or inactive are those of the source.
# Columns and labels:
# Adenosine receptor A3 [1] = target: T1, Adenosine receptor A3 (Homo sapiens, UniProt P0DMS8); assay: Displacement of [125I]N6-(4-amino-3-iodobenzyl)adenosine-5'-N-methyluronamide from human A3AR expressed in HEK293T cells pre-incubated for 10 mins before radioligand addition and measured 90 mins after radioligand addition by micro beta scintillation counting analysis relative to control; format: cell-based, HEK-293T
# T1 sequence (P0DMS8 whole entry): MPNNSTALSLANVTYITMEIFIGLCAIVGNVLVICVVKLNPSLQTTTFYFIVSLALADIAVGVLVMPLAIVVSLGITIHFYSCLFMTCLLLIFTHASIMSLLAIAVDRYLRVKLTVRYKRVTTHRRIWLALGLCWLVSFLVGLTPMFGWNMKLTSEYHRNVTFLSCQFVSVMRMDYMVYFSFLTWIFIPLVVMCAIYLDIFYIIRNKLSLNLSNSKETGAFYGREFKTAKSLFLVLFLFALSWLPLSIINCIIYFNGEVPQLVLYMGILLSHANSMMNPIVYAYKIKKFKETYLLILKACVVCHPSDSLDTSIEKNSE
# [2] = target: T2, Sodium-dependent dopamine transporter (Homo sapiens, UniProt Q01959); assay: Enhancing of [3H]WIN35,428 binding to recombinant human DAT expressed in HEK293 cell membranes at 10 uM pre-incubated for 10 mins before radioligand addition and measured 90 mins after radioligand addition by micro beta scintillation counting analysis relative to control
# [3] = target: Alpha-2B adrenergic receptor (Homo sapiens, UniProt P18089); assay: Displacement of [3H]Rauwolscine from human adrenergic alpha2B receptor
# [4] = target: Alpha-2A adrenergic receptor (Homo sapiens, UniProt P08913); assay: Displacement of [3H]Rauwolscine from human adrenergic alpha2A receptor
# [5] = target: T3, Alpha-1A adrenergic receptor (Homo sapiens, UniProt P35348); assay: Displacement of [3H]Prazosin from human adrenergic alpha1A receptor
# T3 sequence (P35348 whole entry): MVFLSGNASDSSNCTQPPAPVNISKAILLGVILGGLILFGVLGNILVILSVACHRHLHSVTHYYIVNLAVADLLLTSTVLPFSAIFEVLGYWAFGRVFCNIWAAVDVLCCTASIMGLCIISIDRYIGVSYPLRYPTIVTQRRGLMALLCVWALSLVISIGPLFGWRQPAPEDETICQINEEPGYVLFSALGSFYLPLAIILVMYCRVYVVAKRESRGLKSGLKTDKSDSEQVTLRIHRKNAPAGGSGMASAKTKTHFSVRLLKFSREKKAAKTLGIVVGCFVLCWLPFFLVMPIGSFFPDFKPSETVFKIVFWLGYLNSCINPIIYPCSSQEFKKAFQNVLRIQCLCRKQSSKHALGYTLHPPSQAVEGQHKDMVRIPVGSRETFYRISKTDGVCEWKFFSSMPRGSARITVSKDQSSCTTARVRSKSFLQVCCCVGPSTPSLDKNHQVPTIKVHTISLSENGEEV
# [6] = target: T2, Sodium-dependent dopamine transporter; assay: Enhancing of [3H]WIN35,428 binding to recombinant human DAT expressed in HEK293 cell membranes pre-incubated for 10 mins before radioligand addition and measured 90 mins after radioligand addition by micro beta scintillation counting analysis relative to control
# Mus musculus = assay: Antiallodynic activity in mouse chronic constriction injury model of neuropathic pain assessed as time duration of action for increasing in paw withdrawal threshold at 3 umol/kg, po administered on day 7 post injury; format: functional
# [7] = target: T4, Alpha-1B adrenergic receptor (Homo sapiens, UniProt P35368); assay: Displacement of [3H]Prazosin from human adrenergic alpha1B receptor
# T4 sequence (P35368 whole entry): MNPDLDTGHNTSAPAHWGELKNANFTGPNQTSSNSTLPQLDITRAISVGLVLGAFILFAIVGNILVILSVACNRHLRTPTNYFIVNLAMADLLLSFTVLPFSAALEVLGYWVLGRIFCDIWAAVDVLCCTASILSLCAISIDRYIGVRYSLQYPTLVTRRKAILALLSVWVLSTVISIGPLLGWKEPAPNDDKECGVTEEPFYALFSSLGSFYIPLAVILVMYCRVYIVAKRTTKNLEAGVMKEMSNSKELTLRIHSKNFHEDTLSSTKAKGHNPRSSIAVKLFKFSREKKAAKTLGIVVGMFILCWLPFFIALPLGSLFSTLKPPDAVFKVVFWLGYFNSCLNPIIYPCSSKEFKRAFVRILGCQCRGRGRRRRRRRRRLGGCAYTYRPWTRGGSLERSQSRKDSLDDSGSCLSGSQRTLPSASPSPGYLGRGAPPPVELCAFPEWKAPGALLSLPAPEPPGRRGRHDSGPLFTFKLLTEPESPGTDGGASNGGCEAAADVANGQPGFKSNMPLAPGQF
# [8] = target: T5, Alpha-1D adrenergic receptor (Homo sapiens, UniProt P25100); assay: Displacement of [3H]Prazosin from human adrenergic alpha1D receptor
# T5 sequence (P25100 whole entry): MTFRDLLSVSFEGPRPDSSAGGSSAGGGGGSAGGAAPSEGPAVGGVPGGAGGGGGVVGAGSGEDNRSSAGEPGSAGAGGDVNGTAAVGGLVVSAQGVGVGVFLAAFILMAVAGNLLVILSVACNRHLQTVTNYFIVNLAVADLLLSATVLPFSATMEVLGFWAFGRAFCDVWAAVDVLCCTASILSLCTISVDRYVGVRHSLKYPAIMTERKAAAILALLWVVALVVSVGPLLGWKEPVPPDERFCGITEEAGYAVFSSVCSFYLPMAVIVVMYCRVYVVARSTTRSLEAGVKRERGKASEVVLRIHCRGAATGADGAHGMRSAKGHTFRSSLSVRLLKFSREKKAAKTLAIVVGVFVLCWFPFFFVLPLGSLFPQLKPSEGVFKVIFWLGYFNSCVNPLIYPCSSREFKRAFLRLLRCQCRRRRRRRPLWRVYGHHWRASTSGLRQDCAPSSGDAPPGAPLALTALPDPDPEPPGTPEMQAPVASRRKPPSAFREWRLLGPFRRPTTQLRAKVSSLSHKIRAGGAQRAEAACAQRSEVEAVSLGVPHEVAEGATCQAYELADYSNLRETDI
# [9] = target: T2, Sodium-dependent dopamine transporter; assay: Inhibition of [3H]WIN35,428 binding to recombinant human DAT expressed in HEK293 cell membranes at 10 uM pre-incubated for 10 mins before radioligand addition and measured 90 mins after radioligand addition by micro beta scintillation counting analysis relative to control
# [10] = target: T6, Alpha-2C adrenergic receptor (Homo sapiens, UniProt P18825); assay: Displacement of [3H]Rauwolscine from human adrenergic alpha2C receptor
# T6 sequence (P18825 whole entry): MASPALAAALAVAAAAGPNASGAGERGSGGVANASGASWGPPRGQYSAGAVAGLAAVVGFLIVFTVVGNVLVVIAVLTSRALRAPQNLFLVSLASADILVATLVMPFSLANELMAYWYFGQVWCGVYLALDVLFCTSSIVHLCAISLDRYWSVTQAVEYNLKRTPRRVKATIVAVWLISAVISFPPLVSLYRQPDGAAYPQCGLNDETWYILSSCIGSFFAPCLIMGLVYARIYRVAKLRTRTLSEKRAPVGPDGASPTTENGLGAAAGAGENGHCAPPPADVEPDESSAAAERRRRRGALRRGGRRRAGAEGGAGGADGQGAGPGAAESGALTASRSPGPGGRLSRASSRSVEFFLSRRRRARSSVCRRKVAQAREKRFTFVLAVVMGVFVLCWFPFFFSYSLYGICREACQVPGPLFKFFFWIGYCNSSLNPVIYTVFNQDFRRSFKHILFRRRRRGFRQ
# Adenosine receptor A3 [11] = target: T7, Adenosine receptor A3 (Mus musculus, UniProt Q61618); assay: Displacement of [125I]N6-(4-amino-3-iodobenzyl)adenosine-5'-N-methyluronamide from mouse A3AR expressed in HEK293T cells pre-incubated for 10 mins before radioligand addition and measured 90 mins after radioligand addition by micro beta scintillation counting analysis relative to control; format: cell-based
# T7 sequence (Q61618 whole entry): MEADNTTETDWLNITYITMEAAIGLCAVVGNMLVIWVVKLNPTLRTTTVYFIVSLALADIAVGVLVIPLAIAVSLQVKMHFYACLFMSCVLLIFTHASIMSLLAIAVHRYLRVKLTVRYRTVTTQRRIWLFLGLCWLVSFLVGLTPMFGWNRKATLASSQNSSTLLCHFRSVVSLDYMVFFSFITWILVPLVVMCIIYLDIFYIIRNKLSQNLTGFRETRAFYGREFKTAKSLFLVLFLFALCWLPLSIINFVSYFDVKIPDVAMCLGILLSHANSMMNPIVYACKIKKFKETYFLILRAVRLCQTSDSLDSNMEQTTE
# [12] = target: T8, Sodium-dependent noradrenaline transporter (Homo sapiens, UniProt P23975); assay: Inhibition of [3H]nisoxetine binding to recombinant human NET expressed in HEK293 cell membranes preincubated for 10 mins followed by radioligand addition measured after 90 mins by micro beta scintillation counting analysis
# [13] = target: T2, Sodium-dependent dopamine transporter; assay: Inhibition of recombinant human DAT expressed in HEK293 cell […] as reduction in [3H]-DA uptake incubated for 22 mins by micro beta scintillation counting analysis
# [14] = target: T2, Sodium-dependent dopamine transporter; assay: Enhancing of [125I]RTI-55 binding to recombinant human DAT expressed in HEK293 cell membranes preincubated for 10 mins followed by radioligand addition measured after 90 mins by micro beta scintillation counting analysis; parameters: concentration or dose not given beside the values
# Outline: (§1)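 Membranes of HEK-293 cells stably expressing hDAT, hNET or hSERT. […] Compound preincubated 10 min at room temperature, then [125I]23 (40-80 pM final) or [3H]26 (1-3 nM for DAT and NET, 10-13 nM for SERT) added. Incubated 90 min at room temperature in the dark, then filtered. EC50 or Ki; mean ± SEM.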
# [15] = target: T2, Sodium-dependent dopamine transporter; assay: Enhancing of [3H]mazindol binding to recombinant human DAT expressed in HEK293 cell membranes preincubated for 10 mins followed by radioligand addition measured after 90 mins by micro beta scintillation counting analysis; parameters: concentration or dose not given beside the values; outline: as §1
# [16] = target: T9, Sodium-dependent dopamine transporter (Mus musculus, UniProt Q61327); assay: Inhibition of mouse DAT expressed in HEK293 cells assessed as reduction in [3H]-DA uptake; format: cell-based
# [17] = target: T8, Sodium-dependent noradrenaline transporter; assay: Inhibition of recombinant human NET expressed in HEK293 […] assessed as reduction in [3H]-norepinephrine uptake incubated for 22 mins by micro beta scintillation counting analysis
# [18] = target: T10, Sodium-dependent serotonin transporter (Homo sapiens, UniProt P31645); assay: Enhancing of [125I]RTI-55 binding to recombinant human SERT expressed in HEK293 cell membranes preincubated for 10 mins followed by radioligand addition measured after 90 mins by micro beta scintillation counting analysis
# [19] = target: T10, Sodium-dependent serotonin transporter; assay: Enhancing of [3H]mazindol binding to recombinant human SERT expressed in HEK293 cell membranes preincubated for 10 mins followed by radioligand addition measured after 90 mins by micro beta scintillation counting analysis
# [20] = target: Sodium-dependent dopamine transporter (Mus musculus) (UniProt Q61327); assay: (§2) Enhancing of [125I]RTI-55 binding to mouse DAT expressed in HEK293 cells preincubated for 10 mins followed by radioligand addition measured after 90 mins by micro beta scintillation counting analysis; format: cell-based
# Outline: (§3)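 Membranes preincubated 10 min at room temperature with compound in Krebs-HEPES buffer pH 7.4, then [125I]23 at fixed 45-50 pM for 90 min in the dark, filtered. […] EC50 and % control binding; mean ± SEM.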
# [21] = target: T9, Sodium-dependent dopamine transporter; assay: as §2; format: cell-based; outline: as §3
# [22] = target: T10, Sodium-dependent serotonin transporter; assay: Inhibition of recombinant human SERT expressed in HEK293 cell […] as reduction in [3H]5-HT uptake incubated for 22 mins by micro beta scintillation counting analysis
# Target sequence in this assay (P31645 whole entry): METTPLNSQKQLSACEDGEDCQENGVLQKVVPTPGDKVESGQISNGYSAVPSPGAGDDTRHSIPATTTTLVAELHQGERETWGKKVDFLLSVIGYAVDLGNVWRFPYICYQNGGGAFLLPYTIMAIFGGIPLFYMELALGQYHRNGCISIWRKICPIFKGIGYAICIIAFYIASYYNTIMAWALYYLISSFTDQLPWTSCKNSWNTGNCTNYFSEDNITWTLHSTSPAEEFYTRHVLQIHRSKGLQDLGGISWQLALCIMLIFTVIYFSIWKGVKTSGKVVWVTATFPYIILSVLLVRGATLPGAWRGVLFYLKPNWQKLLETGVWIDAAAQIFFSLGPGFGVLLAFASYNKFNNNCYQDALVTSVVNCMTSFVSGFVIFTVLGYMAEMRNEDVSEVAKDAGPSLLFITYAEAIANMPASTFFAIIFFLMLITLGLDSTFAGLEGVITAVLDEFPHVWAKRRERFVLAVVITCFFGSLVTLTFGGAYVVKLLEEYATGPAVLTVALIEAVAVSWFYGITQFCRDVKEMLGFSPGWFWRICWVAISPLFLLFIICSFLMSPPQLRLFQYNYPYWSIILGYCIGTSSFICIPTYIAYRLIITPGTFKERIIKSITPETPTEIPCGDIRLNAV
# [23] = target: T8, Sodium-dependent noradrenaline transporter; assay: Enhancing of [3H]mazindol binding to recombinant human NET expressed in HEK293 cell membranes preincubated for 10 mins followed by radioligand addition measured after 90 mins by micro beta scintillation counting analysis
# [24] = target: T8, Sodium-dependent noradrenaline transporter; assay: Enhancing of [125I]RTI-55 binding to recombinant human NET expressed in HEK293 cell membranes preincubated for 10 mins followed by radioligand addition measured after 90 mins by micro beta scintillation counting analysis; parameters: concentration or dose not given beside the values
# [25] = target: T11, Adenosine receptor A3 (Mus musculus) (UniProt Q61618); assay: Displacement of [125I]N6-(4-amino-3-iodobenzyl)adenosine-5'-N-methyluronamide from mouse A3AR expressed in HEK293T cells at 10 uM pre-incubated for 10 mins before radioligand addition and measured 90 mins after radioligand addition by micro beta scintillation counting analysis relative to control; format: cell-based
# T11 sequence (whole entry): T7 sequence (Q61618 whole entry)
# [26] = target: Sigma intracellular receptor 2 (Rattus norvegicus, UniProt Q5U3Y7); assay: Displacement of [3H]DTG from rat sigma 2 receptor
# Chain of Sigma intracellular receptor 2 (Q5U3Y7 whole entry): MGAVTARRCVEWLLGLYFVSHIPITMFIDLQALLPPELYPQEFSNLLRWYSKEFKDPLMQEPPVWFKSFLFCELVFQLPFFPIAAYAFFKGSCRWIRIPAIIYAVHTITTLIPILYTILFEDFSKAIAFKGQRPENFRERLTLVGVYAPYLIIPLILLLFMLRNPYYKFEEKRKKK
# T2 sequence (Q01959 whole entry): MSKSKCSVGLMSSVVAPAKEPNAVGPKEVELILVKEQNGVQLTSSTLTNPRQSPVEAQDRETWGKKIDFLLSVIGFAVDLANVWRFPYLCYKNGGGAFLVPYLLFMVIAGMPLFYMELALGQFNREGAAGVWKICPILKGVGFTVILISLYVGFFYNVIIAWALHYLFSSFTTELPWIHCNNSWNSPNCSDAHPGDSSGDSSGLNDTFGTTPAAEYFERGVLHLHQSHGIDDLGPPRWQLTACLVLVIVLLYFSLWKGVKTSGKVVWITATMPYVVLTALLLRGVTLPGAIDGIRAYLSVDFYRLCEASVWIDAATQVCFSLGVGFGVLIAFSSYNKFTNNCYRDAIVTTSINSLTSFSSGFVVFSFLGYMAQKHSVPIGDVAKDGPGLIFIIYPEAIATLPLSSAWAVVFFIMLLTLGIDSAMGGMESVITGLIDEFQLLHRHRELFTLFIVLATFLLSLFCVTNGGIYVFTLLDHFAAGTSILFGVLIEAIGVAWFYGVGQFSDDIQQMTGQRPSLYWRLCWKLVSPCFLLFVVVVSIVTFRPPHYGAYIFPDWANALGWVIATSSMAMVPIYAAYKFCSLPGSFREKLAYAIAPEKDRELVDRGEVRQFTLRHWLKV
# T8 sequence (P23975 whole entry): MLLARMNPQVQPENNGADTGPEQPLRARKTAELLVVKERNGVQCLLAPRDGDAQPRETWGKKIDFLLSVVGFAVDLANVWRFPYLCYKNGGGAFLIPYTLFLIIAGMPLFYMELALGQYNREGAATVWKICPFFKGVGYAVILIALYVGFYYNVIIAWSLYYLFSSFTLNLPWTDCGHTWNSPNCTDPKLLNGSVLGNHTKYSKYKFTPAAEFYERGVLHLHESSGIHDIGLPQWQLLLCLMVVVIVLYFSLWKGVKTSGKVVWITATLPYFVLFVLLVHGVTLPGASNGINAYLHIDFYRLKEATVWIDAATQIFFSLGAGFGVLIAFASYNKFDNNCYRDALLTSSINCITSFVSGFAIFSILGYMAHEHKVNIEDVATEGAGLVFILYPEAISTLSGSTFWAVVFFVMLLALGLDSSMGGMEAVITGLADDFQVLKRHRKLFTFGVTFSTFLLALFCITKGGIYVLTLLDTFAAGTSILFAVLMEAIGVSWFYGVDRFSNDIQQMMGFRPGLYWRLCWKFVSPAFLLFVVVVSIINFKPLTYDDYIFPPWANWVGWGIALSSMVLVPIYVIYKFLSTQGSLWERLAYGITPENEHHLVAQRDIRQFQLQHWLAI
# T9 sequence (Q61327 whole entry): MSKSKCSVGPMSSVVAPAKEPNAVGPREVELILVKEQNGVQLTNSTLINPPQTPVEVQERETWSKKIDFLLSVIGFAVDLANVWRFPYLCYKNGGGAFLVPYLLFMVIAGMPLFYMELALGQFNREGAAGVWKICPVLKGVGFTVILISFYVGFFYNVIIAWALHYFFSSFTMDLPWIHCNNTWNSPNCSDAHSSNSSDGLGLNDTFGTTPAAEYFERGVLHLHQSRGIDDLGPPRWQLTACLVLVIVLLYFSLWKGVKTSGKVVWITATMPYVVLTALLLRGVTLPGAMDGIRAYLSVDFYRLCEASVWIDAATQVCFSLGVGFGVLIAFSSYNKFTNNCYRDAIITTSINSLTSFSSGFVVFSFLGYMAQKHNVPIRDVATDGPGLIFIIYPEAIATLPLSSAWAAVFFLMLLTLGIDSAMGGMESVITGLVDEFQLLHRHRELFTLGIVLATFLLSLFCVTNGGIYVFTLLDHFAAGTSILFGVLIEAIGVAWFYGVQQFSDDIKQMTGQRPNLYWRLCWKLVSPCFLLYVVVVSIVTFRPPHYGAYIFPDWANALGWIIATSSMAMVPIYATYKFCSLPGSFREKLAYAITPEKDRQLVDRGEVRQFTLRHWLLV
# Chain of Alpha-2B adrenergic receptor (P18089 whole entry): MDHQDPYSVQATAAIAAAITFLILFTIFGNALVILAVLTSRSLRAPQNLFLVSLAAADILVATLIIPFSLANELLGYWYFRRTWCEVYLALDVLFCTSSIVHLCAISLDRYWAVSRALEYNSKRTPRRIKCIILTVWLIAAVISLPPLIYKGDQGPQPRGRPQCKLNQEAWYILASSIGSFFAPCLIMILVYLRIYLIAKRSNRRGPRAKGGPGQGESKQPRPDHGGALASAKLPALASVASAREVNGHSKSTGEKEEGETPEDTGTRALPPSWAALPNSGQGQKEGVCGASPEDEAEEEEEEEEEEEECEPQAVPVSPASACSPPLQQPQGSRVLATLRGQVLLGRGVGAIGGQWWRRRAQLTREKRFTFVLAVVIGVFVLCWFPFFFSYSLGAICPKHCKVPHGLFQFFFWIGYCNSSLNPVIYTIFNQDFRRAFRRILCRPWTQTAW
# Chain of Sodium-dependent dopamine transporter (Mus musculus) (Q61327 whole entry): as the sequence (Q61327 whole entry) above
# Chain of Alpha-2A adrenergic receptor (P08913 whole entry): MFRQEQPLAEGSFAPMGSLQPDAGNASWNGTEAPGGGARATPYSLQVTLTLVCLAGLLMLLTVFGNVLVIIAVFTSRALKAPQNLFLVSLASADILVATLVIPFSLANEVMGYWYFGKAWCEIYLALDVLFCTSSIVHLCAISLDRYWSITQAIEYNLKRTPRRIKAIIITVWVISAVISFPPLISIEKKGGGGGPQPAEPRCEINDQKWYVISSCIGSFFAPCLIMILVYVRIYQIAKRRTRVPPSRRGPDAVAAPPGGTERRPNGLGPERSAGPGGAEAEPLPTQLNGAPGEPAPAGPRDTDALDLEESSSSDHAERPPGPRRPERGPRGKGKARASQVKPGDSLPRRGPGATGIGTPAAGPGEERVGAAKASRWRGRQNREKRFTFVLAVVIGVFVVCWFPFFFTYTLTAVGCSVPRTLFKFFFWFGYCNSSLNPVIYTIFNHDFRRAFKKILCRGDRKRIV
smiles,measurement,setting,value
CCCNc1nc(C#Cc2ccc(Cl)s2)nc2c1ncn2[C@@H]1O[C@H](C(=O)NC)[C@@H](O)[C@H]1O,Ki,Adenosine receptor A3 [1],0.00625 µM
same,Activity,[2],84%
same,Ki,[3],5 to 10 µM
same,Ki,[4],5 to 10 µM
same,Ki,[5],> 10 µM
same,EC50,[6],> 1 µM
same,Time,Mus musculus,>6 h
same,Ki,[7],> 10 µM
same,Ki,[8],> 10 µM
same,inhibition,[9],inactive
same,Ki,[10],> 10 µM
same,Ki,Adenosine receptor A3 [11],0.597 µM
same,Ki,[12],3.1 µM
CNC(=O)[C@@]12C[C@@H]1[C@@H](n1cnc3c(NC)nc(C#Cc4ccc(Br)s4)nc31)[C@H](O)[C@@H]2O,IC50,[13],0.229 µM
same,Activity,[14],217%
same,EC50,[14]; read-out: EC50,0.0091 µM
same,Activity,[15],369%
same,EC50,[15]; read-out: EC50,0.87 µM
same,IC50,[16],3.26 µM
same,IC50,[17],6.11 µM
same,Activity,[18],inactive
same,EC50,[18]; read-out: EC50,> 10 µM
same,Activity,[19],inactive
same,EC50,[19],> 10 µM
same,Emax,[20],810%
same,EC50,[21],1.1 µM
same,IC50,[22],> 10 µM
same,Activity,[23],inactive
same,Activity,[24],285%
same,EC50,[24]; read-out: EC50,0.67 µM
CNc1nc(C#Cc2ccc(Cl)s2)nc2c1ncn2[C@H]1[C@H](O)[C@H](O)[C@]2(C(=O)OCCc3ccccc3)C[C@H]12,Ki,Adenosine receptor A3 [1],0.262 µM
same,Activity,[2],inactive
same,inhibition,[25],3%
same,Ki,[26],5.9 µM
